Assay results collected from several papers.
Lines come from different studies, so protocols differ.
EGFR L858R/T790M: Epidermal growth factor receptor (EGFR, Homo sapiens, UniProt P00533, L858R/T790M)
EGFR L861Q: Epidermal growth factor receptor (EGFR, Homo sapiens, UniProt P00533, L861Q)
EGFR: Epidermal growth factor receptor (EGFR, Homo sapiens, UniProt P00533)
EGFR del746-750: Epidermal growth factor receptor (EGFR, Homo sapiens, UniProt P00533, del746-750)

Compound | target | read-out | action | technique | tested at | endpoint | result
O=C1NC(c2ccccn2)Sc2ccccc21 (stereo not shown) | Epidermal growth factor receptor (EGFR, Homo sapiens, UniProt P00533, A750P/del747-749) | cell-free assay |  | competition with immobilised ligand | 1 µM | remaining binding | 86%
C=C(Cl)C(=O)Nc1cc(Nc2nc(Nc3cnn(C)c3)c3sccc3n2)c(OC)cc1N1CCN(C)CC1 | EGFR L858R/T790M | enzyme activity | inhibitor | ELISA | 0.1 µM | inhibition | 54.1%
C[C@H]1CCN(c2nccc(-c3cnn4ncccc34)n2)C1 | Epidermal growth factor receptor (EGFR, Homo sapiens, UniProt P00533, G719C) | binding |  |  | 1 µM | remaining binding | 85%
CN(C(=O)c1ccccc1)c1cc(N(C)c2ccc3c(c2)CCc2ccc(C(=O)NCCN4CCOCC4)cc2C3=O)ccc1F | EGFR L858R/T790M | cell-free assay |  | competition with immobilised ligand | 1 µM | remaining binding | 77%
CC/C(=N\NC(=O)NCc1cccc(O)c1)c1ccc(O)c(C)c1O | EGFR L861Q | enzyme activity | inhibitor |  | 0.1 µM | inhibition | 0.4%
Cc1ccc(C(=O)Nc2ccc(CN3CCN(C)CC3)c(C(F)(F)F)c2)cc1C#Cc1cnc2cccnn12 | Epidermal growth factor receptor (EGFR, Homo sapiens, UniProt P00533, del752-759) | cell-free assay |  |  | 23.5 nM | remaining signal | 87%
CCCCN(CCCC)C(=O)CN1C[C@@H](c2cc(OC)c3c(c2)OCO3)[C@H](C(=O)O)[C@H]1CC(C)(C)CCC | Epidermal growth factor receptor (EGFR, Homo sapiens, UniProt P00533, del747-752/P753S) | cell-free assay |  | competition with immobilised ligand | 1 µM | remaining binding | 75.9%
O=C(Nc1cnn(-c2csc(C(=O)NC3COC3)c2)c1)Nc1c(F)cccc1Cl | EGFR | enzyme activity | inhibitor |  | 5 µM | remaining activity | 89.4%
c1cnn2ncc(-c3ccnc(N4CCC45COC5)n3)c2c1 | EGFR del746-750 | binding |  |  | 1 µM | remaining binding | 89%
CN([C@@H]1CCc2c(CC(=O)O)c3cc(S(C)(=O)=O)ccc3n2C1)S(=O)(=O)c1ccc(F)cc1 | EGFR L861Q | cell-free assay |  | competition with immobilised ligand | 1 µM | remaining binding | 100%
CC(C)[C@@H]1NC(=O)[C@H](CCCNC(=N)N)NC(=O)[C@H](Cc2ccc(O)cc2)NC(=O)[C@H](C(C)C)NC(=O)[C@H](C(C)C)NC(=O)[C@H](CCCNC(=N)N)NC(=O)[C@H](CC(=O)O)NC(=O)[C@H](CC(=O)O)NC(=O)[C@H](C)NC(=O)[C@H](Cc2ccc(O)cc2)NC(=O)[C@H](Cc2ccc(O)cc2)NC(=O)[C@H](Cc2ccccc2)NC(=O)[C@@H](Cc2ccc(O)cc2)NC(=O)CSC[C@@H](C(=O)NCC(N)=O)NC(=O)CC(c2ccccc2)NC1=O (stereo partly shown) | EGFR | binding |  | SPR |  | kon | 40200 M⁻¹ s⁻¹
N[C@@H]1CCN(c2nccc(-c3cnn4ncccc34)n2)C1 | EGFR | binding |  |  | 1 µM | remaining binding | 75%
C=CC(=O)Nc1cc(Nc2nc(N3CCc4sccc4C3)c3sccc3n2)c(OC)cc1N1CCN(C)CC1 | EGFR L858R/T790M | enzyme activity | inhibitor | ELISA | 0.1 µM | inhibition | 25.6%
Nc1ncnc2occ(-c3ccc(NC(=O)Nc4cc(C(F)(F)F)ccc4F)cc3)c12 | Epidermal growth factor receptor (EGFR, Homo sapiens, UniProt P00533, L858R) | cell-free assay |  |  | 20 µM | remaining signal | 19%
CC(C)(O)c1cncc(-c2nc3ccc(F)cc3n2C2CC2)c1 | EGFR del746-750 | cell-free assay |  | competition with immobilised ligand | 1 µM | remaining binding | 100%
CN(c1nccc(-c2cnn3ncccc23)n1)C1CC1 | EGFR del746-750 | binding |  |  | 1 µM | remaining binding | 100%
O=C(NCc1ncc(C(F)(F)F)cc1Cl)c1ccc2c(c1)C1(CCS(=O)(=O)CC1)[C@@H](C1CC1)N2S(=O)(=O)c1ccc(F)cc1 | Epidermal growth factor receptor (EGFR, Homo sapiens, UniProt P00533, del747-750/T751S) | cell-free assay |  | competition with immobilised ligand | 1 µM | remaining binding | 79%
Cc1cc(NC(=O)c2cccc3cc(-c4cccc5[nH]nc(N)c45)ccc23)ccc1F | EGFR L858R/T790M | enzyme activity | inhibitor |  | 0.1 µM | activity vs control | 103%
O=C(Nc1cccc(Nc2cc(Nc3cccc(C(F)(F)F)c3)ncn2)c1)C1CC1 | EGFR | cell-free assay |  |  | 0.5 µM | remaining signal | 5.82%
